Laboratory results published in the RNAGym collection of RNA variant scans (doi:10.1038/nmeth.2970).

B1: NELF-E aptamer (parent)
chain: CCCAACGACUGCCGAGCGAGAUUACGCUUGAGCGCCCCACUGAGGAUGCCCACGGGCGAUUGGGGCACGG

Variants of: B1
Test: HiTS-RAP
Conditions: with NELF-E (Drosophila)
Summary of the method: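 Kd came from weighted Hill fits to the first binding curve, with intensities normalised to sequencing intensity and averaged per sequence, keeping only fits whose variance was below 1,000,000. That curve was imaged on an Illumina GAIIx flowcell, where sequenced aptamer DNA templates with a T7 promoter and ter site had been transcribed in situ by T7 RNA polymerase and halted by GST-Tus (30 minutes, 37°C). Before each image, clusters equilibrated for 30 minutes at room temperature with NELF-E-mOrange at 0.064 to 1000 nM in HEPES binding buffer.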
With CCCAAGGACUGCCGAGCGAGAUUACGCUUGAGCGCCCCACUGAGGAUGCCCACGGGCGAUUGUGGCACGG [C6G G63U] the Kd was 10.8 nM.
CCCUACGACUGCCGAGCGAGAUUACGCCUGAGCGCCCCACUGAGGAUGCCCACGGGCGAUUGGGGCACGG [A4U U28C] gave a Kd of 7.47 nM.
CCCAACGACUGCGGAGCGAGAUUACGCUUGAGCGCCCUACUGAGGAUGCCCACGGGCGAUUGGGGCACGG [C13G C38U] showed a Kd of 6.55 nM.
In the case of CCCAACGACUGUCGAGCGGGAUUACGCUUGAGCGCCCCACUGAGGAUGCCCACGGGCGAUUGGGGCACGG [C12U A19G], the Kd is reported as 5.36 nM.
CCCAACGACUGCCAAGCGAGGUUACGCUUGAGCGCCCCACUGAGGAUGCCCACGGGCGAUUGGGGCACGG [G14A A21G] was tested, and the Kd was 6.08 nM.
CCCAACGGCUGCCGAGCAAGAUUACGCUUGAGCGCCCCACUGAGGAUGCCCACGGGCGAUUGGGGCACGG [A8G G18A] showed a Kd of 6.78 nM.
CCCAACGACAGCCGAGCGAGAUUACGCUGGAGCGCCCCACUGAGGAUGCCCACGGGCGAUUGGGGCACGG [U10A U29G] showed a Kd of 5.61 nM.
For CCCAACGACUGCGGAGCGAGAUUACGCGUGAGCGCCCCACUGAGGAUGCCCACGGGCGAUUGGGGCACGG [C13G U28G], the Kd was 6.99 nM.
Work on CCGAACGACUGCCGAGCGAGAUUACGCUUGAGCGCCCCACUGAGGAUGCCCACGGGCGAUUGGGGCACGG [C3G] yielded a Kd of 5.16 nM.
CCCAACGGCUGCCGAGCGAGAUUACGCUUAAGCGCCCCACUGAGGAUGCCCACGGGCGAUUGGGGCACGG [A8G G30A] was tested, and the Kd was 4.89 nM.
CCCAACGACUGCCGAGCGGGAUUACGCUUGAGUGCCCCACUGAGGAUGCCCACGGGCGAUUGGGGCACGG [A19G C33U] showed a Kd of 7.36 nM.
With CCCAACGACUGCCGAGCGAGAUUACGCUUGAGCGCCCCACGGAGGGUGCCCACGGGCGAUUGGGGCACGG [U41G A46G] the Kd was 26.2 nM.
With CCCAACGACCGCCGAGCGAGAUUACGCUUGAGCGCCCCACUGAGGAUGCCCAUGGGCGAUUGGGGCACGG [U10C C53U] the Kd was 3.84 nM.
Variant CCCAAGGACUGCCGAGCGAGGUUACGCUUGAGCGCCCCACUGAGGAUGCCCACGGGCGAUUGGGGCACGG [C6G A21G] has a Kd of 5.74 nM.
Work on CCCAAGGACUGCCGAGCGUGAUUACGCUUGAGCGCCCCACUGAGGAUGCCCACGGGCGAUUGGGGCACGG [C6G A19U] yielded a Kd of 5.95 nM.
In the case of CCCAACGUCUGCCGAGCGAGAUUACGCUUGAGCGCCCCACUGAGGAUGCCCACGGGCGAUUGGGGCUCGG [A8U A67U], the Kd is reported as 7.42 nM.
With CCCAACGACGGCCGAGCGAGAUUCCGCUUGAGCGCCCCACUGAGGAUGCCCACGGGCGAUUGGGGCACGG [U10G A24C] the Kd was 4.94 nM.
For CCCAAUGACGGCCGAGCGAGAUUACGCUUGAGCGCCCCACUGAGGAUGCCCACGGGCGAUUGGGGCACGG [C6U U10G], the Kd was 5.57 nM.
CCCAACGUCUGCCGAGCGAGAUUACGCUUAAGCGCCCCACUGAGGAUGCCCACGGGCGAUUGGGGCACGG [A8U G30A] gave a Kd of 5.46 nM.
CCCAACGGCUGGCGAGCGAGAUUACGCUUGAGCGCCCCACUGAGGAUGCCCACGGGCGAUUGGGGCACGG [A8G C12G] showed a Kd of 5.74 nM.
In the case of CCCAACGACUGCGGAGCGAGAUAACGCUUGAGCGCCCCACUGAGGAUGCCCACGGGCGAUUGGGGCACGG [C13G U23A], the Kd is reported as 5.32 nM.
CCCAACGACUGCCGAGCGAGAUUACGCUUGAGGGCCCCACGGAGGAUGCCCACGGGCGAUUGGGGCACGG [C33G U41G] gave a Kd of 7.38 nM.
CCCAACGACUGCCGAGCGAGAGUACGCUUGAGCGCCCCACUGAGGAUGCCCACGAGCGAUUGGGGCACGG [U22G G55A] showed a Kd of 8.23 nM.
In the case of CCCAACGAGCGCCGAGCGAGAUUACGCUUGAGCGCCCCACUGAGGAUGCCCACGGGCGAUUGGGGCACGG [C9G U10C], the Kd is reported as 5.98 nM.
For CCCUACGACUGCCGAGCGAGAUUACGCUAGAGCGCCCCACUGAGGAUGCCCACGGGCGAUUGGGGCACGG [A4U U29A], the Kd was 4.29 nM.
CCCAACGACUGCCGAGCGAGAUUACGCUGAAGCGCCCCACUGAGGAUGCCCACGGGCGAUUGGGGCACGG [U29G G30A] was tested, and the Kd was 5.05 nM.
CCCGACGACUGCCGAGCGAGAUUACGCUUGAGCGCCCCAUUGAGGAUGCCCACGGGCGAUUGGGGCACGG [A4G C40U] showed a Kd of 64.8 nM.
For CCCAACGACUGCCGAGCGAGAUUACGCUUGAGCGCCCCACGGAGAAUGCCCACGGGCGAUUGGGGCACGG [U41G G45A], the Kd was 53.9 nM.
Work on CCCAACGACUGCCGAUCGAGAUUACGCUUGAGCGCCCCACUGAGGAUGCCCACAGGCGAUUGGGGCACGG [G16U G54A] yielded a Kd of 16.2 nM.
For CCCGACGACUGCCGAGCGAGAUUACGCUUGAGCGCCCCACUGAGGAUGCCCACGGGCGAUCGGGGCACGG [A4G U61C], the Kd was 66.2 nM.
CCCAACGACGGCCGAGCGAGAUUACGCUUGAGCGCCCCACUGAGGAUGCCCACGGGCGAUUGGGGGACGG [U10G C66G] gave a Kd of 4.43 nM.
In the case of CCCAACGGCUGCCGAGCGAGAUUACGCUUGAGCGCCCCGCUGAGGAUGCCCACGGGCGAUUGGGGCACGG [A8G A39G], the Kd is reported as 12.8 nM.
In the case of CCCAACGACGGCCGAGCGAGAUUACGCUAGAGCGCCCCACUGAGGAUGCCCACGGGCGAUUGGGGCACGG [U10G U29A], the Kd is reported as 4.58 nM.
Work on CCCAACGACUGCCGAGCGAGAUUGCGCUUGAUCGCCCCACUGAGGAUGCCCACGGGCGAUUGGGGCACGG [A24G G32U] yielded a Kd of 6.57 nM.
Variant CCCAACGAGUGCCGAGCGAGAUUACGCUUGAGCGCCCCACUGAGGAUGCCCACGGGCGAUUGGGGCACGG [C9G] has a Kd of 5.17 nM.
For CCCAACGACUGCCGAGCGAGAUUGCGCUUGAGCGCCCCACUGAGGAUGCCCACUGGCGAUUGGGGCACGG [A24G G54U], the Kd was 7.49 nM.
Work on CCCAACGAGUGCCGAGCGAGAUUACGCUUGAGCGCCCCACUGAGGAUGCCCACGGGCGAUCGGGGCACGG [C9G U61C] yielded a Kd of 89.2 nM.
Variant CCCAACGACUGCCGAGCGUGAUUACGCUUGAGCGCCCCACUGAGGAUGCCCUCGGGCGAUUGGGGCACGG [A19U A52U] has a Kd of 22.1 nM.
